Test results: ChEMBL document CHEMBL1140589, “Dipeptidyl-alpha,beta-epoxyesters as potent irreversible inhibitors of the cysteine proteases cruzain and rhodesain” (Bioorg Med Chem Lett, 2007)

Experiments:
[1] = target: Cruzipain (Trypanosoma cruzi) (UniProt P25779); assay: Ratio of kinact to ki for cruzain; design: unit not given here
How it was run: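 Continuous assay: enzyme was added by the instrument to inhibitor dilutions with Z-Phe-Arg-AMC in pH 5.5 acetate/DTT buffer while fluorescence was recorded. Progress curves were followed 5 min at 25 °C over a 10-fold dilution range of inhibitor. kobs came from pseudo-first-order fits. For hyperbolic kobs dependence, kinact and Ki were fitted by nonlinear regression to a two-step irreversible mechanism with substrate correction.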

Cruzipain = Cruzipain (Trypanosoma cruzi, UniProt P25779); assay: (§1) Inhibition of cruzain
How it was run: (§2)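 Recombinant enzyme at 4 nM with Z-Phe-Arg-AMC substrate in buffer A (100 mM Na acetate pH 5.5, 5 mM DTT, 0.001% Triton X-100). Enzyme and inhibitor were preincubated 5 min at 25 °C, then substrate was added. Inhibitor serial dilutions were made in DMSO, 10–10,000 nM. IC50 was read directly from a semi-log plot of rate versus inhibitor concentration.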

[2] = target: Cruzipain (Trypanosoma cruzi) (UniProt P25779); assay: as §1; design: concentration or dose not given beside the values; conditions: concentration not given here; how it was run: as §2
[3] = tested on: Trypanosoma brucei brucei; assay: Antimicrobial activity against Trypanosoma brucei brucei; format: functional; design: concentration or dose not given beside the values
[4] = tested on: Trypanosoma brucei brucei; assay: (§3) Inhibition of Trypanosoma brucei brucei cathepsin B; conditions: concentration not given here
How it was run: (§4)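 Recombinant T. brucei cathepsin B at 40 nM with Z-Phe-Arg-AMC in buffer A (100 mM Na acetate pH 5.5, 5 mM DTT, 0.001% Triton X-100). Enzyme was preincubated 5 min at 25 °C with inhibitor (500–10,000 nM, DMSO serial dilutions) before substrate addition. Cleavage was followed by fluorescence at ex 355/em 460 nm, 25 °C. IC50 was taken from a semi-log rate versus concentration plot.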

[5] = as §3; how it was run: as §4
[6] = target: Rhodesain (Trypanosoma brucei rhodesiense) (UniProt Q95PM0); assay: (§5) Inhibition of rhodesain; design: concentration or dose not given beside the values; conditions: concentration not given here; how it was run: as §2
Rhodesain = Rhodesain (Trypanosoma brucei rhodesiense, UniProt Q95PM0); assay: as §5; how it was run: as §2
Sequence of Rhodesain (Q95PM0 whole entry): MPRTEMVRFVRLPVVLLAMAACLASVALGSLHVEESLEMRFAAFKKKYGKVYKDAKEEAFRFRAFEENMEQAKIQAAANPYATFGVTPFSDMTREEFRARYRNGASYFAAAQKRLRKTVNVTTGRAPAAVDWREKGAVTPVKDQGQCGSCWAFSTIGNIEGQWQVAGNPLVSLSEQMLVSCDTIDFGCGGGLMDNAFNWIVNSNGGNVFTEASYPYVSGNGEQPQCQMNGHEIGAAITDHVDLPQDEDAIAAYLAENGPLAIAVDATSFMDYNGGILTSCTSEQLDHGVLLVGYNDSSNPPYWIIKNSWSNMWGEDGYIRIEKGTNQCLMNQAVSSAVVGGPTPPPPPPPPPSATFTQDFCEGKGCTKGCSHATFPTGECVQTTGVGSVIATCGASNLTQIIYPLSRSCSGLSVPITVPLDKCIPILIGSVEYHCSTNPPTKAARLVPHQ

Sequence of Rhodesain (Trypanosoma brucei rhodesiense) (Q95PM0 1-450): as the sequence (Q95PM0 whole entry) above
Sequence of Cruzipain (Trypanosoma cruzi) (P25779 123-467 limits assumed): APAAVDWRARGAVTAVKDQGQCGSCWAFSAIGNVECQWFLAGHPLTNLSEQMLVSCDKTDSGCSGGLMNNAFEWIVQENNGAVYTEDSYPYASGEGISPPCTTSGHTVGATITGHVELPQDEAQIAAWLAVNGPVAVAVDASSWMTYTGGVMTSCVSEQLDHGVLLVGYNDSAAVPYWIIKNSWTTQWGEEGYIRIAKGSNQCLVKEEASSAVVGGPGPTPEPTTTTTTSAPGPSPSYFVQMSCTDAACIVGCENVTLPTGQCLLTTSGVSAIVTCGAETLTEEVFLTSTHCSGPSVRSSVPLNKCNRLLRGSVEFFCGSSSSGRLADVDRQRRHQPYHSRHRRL
Sequence of Cruzipain (P25779 whole entry): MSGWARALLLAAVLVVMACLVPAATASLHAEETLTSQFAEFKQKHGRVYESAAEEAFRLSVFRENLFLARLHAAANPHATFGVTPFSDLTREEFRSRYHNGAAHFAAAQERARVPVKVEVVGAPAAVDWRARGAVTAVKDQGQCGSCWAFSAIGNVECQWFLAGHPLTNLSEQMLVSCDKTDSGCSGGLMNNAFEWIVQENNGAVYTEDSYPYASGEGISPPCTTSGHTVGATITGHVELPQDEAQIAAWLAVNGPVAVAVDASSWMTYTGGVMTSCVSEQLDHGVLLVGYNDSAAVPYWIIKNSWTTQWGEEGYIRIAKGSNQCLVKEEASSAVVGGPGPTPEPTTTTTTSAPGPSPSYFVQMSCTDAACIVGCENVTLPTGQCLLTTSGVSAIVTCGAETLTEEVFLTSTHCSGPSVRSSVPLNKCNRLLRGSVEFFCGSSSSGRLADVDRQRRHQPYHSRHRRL

| Ratio [1] | inhibition [2] [%] | inhibition [6] [%] | SMILES | IC50 (Cruzipain) [nM] | Inhibition [3] [%] | inhibition [4] [%] | IC50 [5] [nM] | IC50 (Rhodesain) [nM] |
| --- | --- | --- | --- | --- | --- | --- | --- | --- |
| 70600 |  |  | CC(C)CCNC(=O)[C@H](CC(C)C)NC(=O)[C@H]1OC1C(=O)O (single isomer, unassigned) |  |  |  |  |  |
|  | 5 | -4 | CCOC(=O)[C@H]1O[C@H]1[C@H](O)[C@H](CCc1ccccc1)NC(=O)[C@H](Cc1ccccc1)NC(=O)OCc1ccccc1 |  | -37 | 6 |  |  |
|  | 100 | 72 | CN1CCN(C(=O)N[C@@H](Cc2ccccc2)C(=O)N[C@H](/C=C/S(=O)(=O)c2ccccc2)CCc2ccccc2)CC1 [K-777] |  | 99 |  | 2000 |  |
| 128000 |  |  | O=C(N[C@@H](Cc1ccccc1)C(=O)N[C@@H](CCc1ccccc1)C(=O)[C@H]1CO1)OCc1ccccc1 | > 1000 |  |  |  |  |
|  | 1 | 3 | CCOC(=O)[C@@H]1O[C@H]1[C@@H](O)[C@H](CCc1ccccc1)NC(=O)[C@H](Cc1ccccc1)NC(=O)OCc1ccccc1 |  | 17 | 3 |  |  |
| 330000 |  |  | O=C(N[C@@H](Cc1ccccc1)C(=O)N[C@@H](CCc1ccccc1)C(=O)[C@@H]1CO1)OCc1ccccc1 | 10 |  |  |  |  |

| SMILES | Ratio [1] | inhibition [2] [%] | inhibition [6] [%] | IC50 (Cruzipain) [nM] | Inhibition [3] [%] | inhibition [4] [%] | IC50 [5] [nM] | IC50 (Rhodesain) [nM] |
| --- | --- | --- | --- | --- | --- | --- | --- | --- |
| CCOC(=O)[C@H]1O[C@H]1C(=O)[C@H](CCc1ccccc1)NC(=O)[C@H](Cc1ccccc1)NC(=O)OCc1ccccc1 | 82900 | 93 | 98 | 20 | 42 | 51 | > 1000 | 3.5 |
| CCOC(=O)[C@@H]1O[C@@H]1C(=O)[C@H](CCc1ccccc1)NC(=O)[C@H](Cc1ccccc1)NC(=O)OCc1ccccc1 | 25200 | 55 | 80 | 50 | -2 | 47 | 400 | 30 |
